Screening results (PubChem)
Compounds with a hit are over-represented: about 1.3% of the library has one in this group of screens.
CHT block: inhibitors of human choline transporter CHT; CHT-expressing cells, membrane potential dye, choline response; active compounds read low; B-score at 10 µM; 310,000 tested, 0.86% active; AID 488975;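 active = B-score over 3 SD under the library average, and starting fluorescence ratio not unusually high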;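 also: choline stimulus applied at its EC90 after an EC20 pre-addition; B-score computed on integrated fluorescence ratio after choline addition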
CHT PAM: allosteric activators of human choline transporter CHT | CHT-expressing cells, membrane potential dye, choline EC20; active compounds read high; LV-AA mutant CHT in HEK293 cells | B-score at 10 µM | AID 488977 | 310,000 tested, 0.49% active;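 active = initial fluorescence not abnormally high and integrated response B-score, plate-corrected, over 3 SD above library mean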
proCasp3 act: activates human procaspase-3 | P42574 | recombinant procaspase-3 D3A, Ac-DEVD-pNA absorbance 405 nm | activation, % at 8.5 µM | 330,000 tested, 0.11% active | AID 463141;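 active = activation above the mean of all tested compounds plus 3 SD, cut at about 21% in these data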
Target sequence (P42574 whole entry D9A/D28A/D175A): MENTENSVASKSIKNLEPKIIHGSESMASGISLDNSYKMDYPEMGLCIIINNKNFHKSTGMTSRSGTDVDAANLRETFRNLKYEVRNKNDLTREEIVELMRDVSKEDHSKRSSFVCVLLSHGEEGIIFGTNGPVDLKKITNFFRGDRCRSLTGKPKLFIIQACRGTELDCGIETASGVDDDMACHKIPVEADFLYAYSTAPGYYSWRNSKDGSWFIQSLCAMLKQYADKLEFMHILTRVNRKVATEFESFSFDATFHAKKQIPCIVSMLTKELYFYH
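Assay system – Procaspase-3 D3A mutant, all three cleavage aspartates alanine · Controls – DMSO-only low control, 5 µM PC-3 D3A high control · Schedule – 1 h compound preincubation, 2 h substrate hydrolysis at 25 °C · Signal – 405 nm absorbance of p-nitroaniline, reads at 0 and 120 min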
proCasp7 act: counter-screen for procaspase-3 activators: activators of human procaspase-7 | 330,000 tested, 0.093% active | recombinant procaspase-7, Ac-DEVD-pNA absorbance 405 nm; D23A/D198A/D206A triple mutant, cannot self-cleave; scale: DMSO 0, 5 µM enzyme 100 | activation, % at 8.5 µM | AID 463210;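 active = percent activation above the screen-wide mean plus 3 SD, cut at about 25% in these data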
Target sequence (P55210 whole entry D23A/D198A/D206A): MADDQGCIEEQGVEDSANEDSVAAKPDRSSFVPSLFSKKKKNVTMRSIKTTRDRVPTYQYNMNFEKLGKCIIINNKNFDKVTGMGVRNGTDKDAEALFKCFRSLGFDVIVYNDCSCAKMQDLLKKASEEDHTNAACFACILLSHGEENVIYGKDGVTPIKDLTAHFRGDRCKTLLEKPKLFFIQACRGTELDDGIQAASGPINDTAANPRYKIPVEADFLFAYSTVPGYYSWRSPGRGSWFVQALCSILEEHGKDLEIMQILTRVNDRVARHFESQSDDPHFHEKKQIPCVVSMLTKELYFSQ
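Assay system – Uncleavable procaspase-7 mutant enzyme · Quantity – 2 µM procaspase-7 mutant as dispensed · Times – 1 h preincubation, 2 h reaction · Dosing – single nominal 8.5 µM compound dose, 0.8% DMSO final · Buffer or medium – Zinc-free 50 mM HEPES buffer, pH 7.4, with NaCl and Triton X-100 · Detection – Epi-absorbance of released pNA at 405 nm, two timepoints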
CHT activ conf: confirmation of human choline transporter (CHT) activators. shares compounds with CHT PAM. CHT-expressing cells, membrane potential dye fluorescence (FDSS); % of choline EC20–EC90 response window; HEK293 expressing CHT LV-AA mutant; choline added at its EC20. activation, % at 10 µM. 2,500 tested, 91% active;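 active = primary screen active, with duplicate mean activation above negative control mean plus 3 SD, cut at about 11% in these data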
HEK293 MP dye: counter-screen for CHT activators: effect in parental HEK293 cells; shares compounds with CHT PAM; membrane potential dye fluorescence (FDSS); measured after EC20 choline addition; ratio readout change at 10 µM, hits read low; 2,500 tested, 62% active; AID 623908;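 active = duplicate-averaged ratio beyond 3 SD from buffer wells, up or down, though filed actives are nearly all decreases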
Numbers stand for hits; – = inactive; · = no result given.

SMILES | CHT block | CHT PAM | proCasp3 act | proCasp7 act | CHT activ conf | HEK293 MP dye
CC(C)CCC(CCNCc1ccccn1)c1ccc(Cl)cc1 (stereo not given) | – | – | – | – | 32.7 | –
O=C(N/N=C/c1ccc([N+](=O)[O-])o1)c1ccncc1 | – | – | – | – | 56.3 | -47.4
CCOC(=O)C1C(=O)NC(c2ccccc2)=NC1c1cccc(Br)c1 (stereo not given) | – | – | – | – | · | ·
Cc1cccc(C)c1NC(=S)NC(C)(C)CO | – | – | – | – | · | ·
CCCCCCCCCCCCCCCC[N+](C)(C)CCN(Cc1ccc(OC)cc1)c1ncccn1 | – | – | – | – | 18 | -60
CC[n+]1c(C)n(-c2ccccc2)c2ccc(C(=O)OC)cc21 | – | 7.5 | – | – | 32 | -29
Cc1ccccc1Nc1nnc(SCC2CCCCO2)s1 (stereo not given) | – | – | – | – | · | ·
COc1ccc(C(CNC(=O)CCNS(=O)(=O)c2ccc(C)cc2)N2CCOCC2)cc1 (stereo not given) | – | – | – | – | · | ·
CCCCOc1c(Br)cc(CNCCCN2CCOCC2)cc1OC | – | – | – | – | · | ·
COc1ccc(Cn2cnc3c(N)c(C)c(C)cc32)cc1 | – | – | – | – | · | ·
CCOC(=O)c1c(C)nc2ccccc2c1-c1ccccc1 | – | – | – | – | 16 | –
Cc1ccc(-n2c(C)c3c(C)nnc(C)c3c2C)cc1N | – | – | – | – | · | ·
Cc1cn2nc(N)c3ccccc3c2n1 | – | – | – | – | 62.1 | -56.9
Cc1cc(=O)n2[nH]c(C)c(-c3ccccc3)c2n1 | – | – | – | – | · | ·
Cc1ccc(NC(=O)C(c2ccccc2)N2CCN(CC(=O)NC3CC3)CC2)cc1Cl (stereo not given) | · | · | – | – | · | ·
O=S(=O)(c1ccc(F)cc1)N1CCN=C1SCc1cccnc1 | – | – | – | – | · | ·
COc1ccc(-c2c[n+]3c(n2-c2ccc(C)cc2)CCCCC3)cc1 | – | 12 | – | – | 13 | –
COc1ccc(NC(=O)C(c2ccccc2)N2CCN(c3ccccn3)CC2)cc1Cl (stereo not given) | – | 7.9 | – | – | 22 | –
CCOC(=O)C1(CCOc2ccccc2)CCN(Cc2cccn2-c2ncccn2)CC1 | – | 15 | – | – | 38 | –
CN1CCN(c2nc(-c3cccnc3)nc3ccccc23)CC1 | – | 7.35 | – | – | 42.0 | -88.2
CC(=O)NC(CC(=O)OCC(=O)NCCc1ccccc1)c1ccccc1 (stereo not given) | – | – | – | – | · | ·
CNC(=S)N/N=C/c1cc(C)n(-c2ccc(Cl)c(Cl)c2)c1C | – | 9.3 | – | – | – | –
Cc1ccc(C(=O)c2cc([N+](=O)[O-])ccc2N2CCN(C)CC2)cc1 | – | 12.3 | – | – | 38.1 | –
CCCC12CN(C(=O)c3ccc([N+](=O)[O-])cc3)CC(C)(CN(C(=O)c3ccc([N+](=O)[O-])cc3)C1)C2=O | – | – | – | – | 45 | –
Cc1nc2ccccn2c1C(=O)N/N=C/c1ccc([N+](=O)[O-])o1 | – | – | – | – | 31.2 | -39.2
SMILES | CHT block | CHT PAM | proCasp3 act | proCasp7 act | CHT activ conf | HEK293 MP dye
C=CCOc1cccc(/C=N/NC(=O)CN(c2cc(Cl)ccc2OC)S(=O)(=O)c2ccc(C)c([N+](=O)[O-])c2)c1 | – | – | – | – | – | –
CCOc1ccc(-n2c(-c3ccc(OC)cc3)c[n+]3c2CCCCC3)cc1 | – | 6.4 | – | – | 41 | –
CN(C)CCNC(=O)c1cc2c(=O)n(C)c3ccccc3c2n1C | – | – | – | – | 42 | -33
CCOC(=O)C1(CCOc2ccccc2)CCN(Cc2ccc(-n3cccn3)cc2)CC1 | – | 6.3 | – | – | 27 | –
COc1cc2oc(=O)ccc2cc1[C@@H](O)[C@@H]1OC(C)(C)OC1(C)C | · | · | – | – | · | ·
COc1ccc(N2CCN(C(CNC(=O)COc3ccccc3)c3ccco3)CC2)cc1 (stereo not given) | – | 7.14 | – | – | 10.5 | –
COc1cccc(N2CCN(C(=O)c3ccc(CS(=O)c4ccccc4Cl)o3)CC2)c1 (stereo not given) | – | – | – | – | 50 | –
CN(C)CCNC(=O)c1onc(CSc2ccncc2)c1C(=O)NCCN(C)C | – | – | – | – | 50 | -58
CCOc1cc(CNCCSc2nnnn2C)cc(Br)c1OCc1ccccc1 | – | 7 | – | – | 15 | –
O=C(Nc1cccnc1)c1ccc2c(c1)C(=O)N(Cc1cccnc1)C2=O | – | – | – | – | 16.4 | -38.9
Cc1cc(C)nc(SCc2cccc(C(=O)O)c2)n1 | – | – | – | – | · | ·
Cc1cccn2c(=O)nc(SCC(=O)N3CCC(C)CC3)nc12 | – | – | – | – | · | ·
Cn1c(C(=O)NC2CC2)cc2c(=O)n(C)c3ccccc3c21 | – | – | – | – | 36 | -30
CCc1c(C)nc2nc(SCc3ccccc3)[nH]n2c1=O | – | – | – | – | · | ·
O=C(c1nn(Cc2ccccc2)c(=O)c2ccccc12)N1CCc2ccccc2C1 | – | 8.39 | – | – | 28.3 | –
Cc1ccc(NS(=O)(=O)c2cccc(C(=O)NCC3CCCO3)c2)cc1 (stereo not given) | – | – | – | – | · | ·
COCCN(C(=O)COC(=O)CSc1ccc2ccccc2c1)c1c(N)n(Cc2ccccc2)c(=O)[nH]c1=O | – | – | – | – | · | ·
CN(C1CCCCC1)S(=O)(=O)c1ccc2c(c1)c(=O)c(C(=O)NCCCN1CCCC1)cn2C | – | – | – | – | · | ·
Nn1c(SCc2cccc(Br)c2)nnc1-c1ccncc1 | – | – | – | – | · | ·
CCOc1cc(CNCCO)cc(Br)c1OCc1ccccc1 | – | – | – | – | · | ·
CN1CCN(c2nc(-c3ccccn3)nc3ccccc23)CC1 | – | 9.12 | – | – | 55.3 | -93.8
CN1Cc2c(N3CCOCC3)nc3sc(C#N)c(N)c3c2CC1(C)C | – | – | – | – | 50 | -55
Cc1ccc(NC(=O)CC(C)S(=O)(=O)c2ccc3c(c2)NC(=O)CO3)c(Cl)c1 (stereo not given) | – | – | – | – | · | ·
Cn1nnc2c[n+](CC(=O)c3ccc4ccccc4c3)cc(Br)c21 | – | 10 | – | – | 58 | -94
COc1ccc(C(=O)NC(CCSC)C(=O)NC2CC2)cc1 (stereo not given) | · | · | – | – | · | ·
Cc1cc(C)n2[nH]c(=O)c(N=Nc3ccccc3)c2n1 | – | – | – | – | · | ·
COc1cc2c(cc1OC)C(c1cccc(Br)c1)NC(=O)C2 (stereo not given) | – | – | · | · | · | ·
COc1ccc2c(c1)c(C(=O)CN1CCC(C(N)=O)CC1)c(C)n2C | – | 6.33 | – | – | 65.1 | -50.5
